Legend:
[1] = test system: Human immunodeficiency virus 1; test: Antiviral activity against HIV1 A harboring L10I/I15V/E35D/N37E/K45R/I54V/L63P/A71V/V82T/L90M/I93L/C95F in protease encoding region infected in human PHA-PBC assessed as inhibition of p24 Gag protein production by ELISA; type: functional, organism-based; conditions: Human immunodeficiency virus 1, A
Outline: (§1)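 Phytohemagglutinin-stimulated PBMs (10^6/ml) infected with 50 TCID50s of each primary isolate, cultured with or without drug in 10-fold serial dilutions. On day 7, supernatant p24 Gag was measured by automated chemiluminescent enzyme immunoassay. Triplicate.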

[2] = test system: Human immunodeficiency virus 1; test: Ratio of EC50 for HIV1 B harboring L10I/I15V/E35D/N37E/K45R/I54V/L63P/A71V/V82T/L90M/I93L/C95F in protease encoding region to EC50 for HIV1 ERS104pre; type: functional
[3] = test system: Human immunodeficiency virus 1; test: Ratio of EC50 for HIV1 C harboring L10I/I15V/K20R/L24I/M36I/M46L/I54V/I62V/L63P/K70Q/V82A/L89M in protease encoding region to EC50 for HIV1 ERS104pre; type: functional
[4] = test system: Human immunodeficiency virus 1; test: Antiviral activity against HIV1 MOKW infected in human PHA-PBC assessed as inhibition of p24 Gag protein production by ELISA; type: functional, organism-based; conditions: Human immunodeficiency virus 1, MOKW
Outline: (§2)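 Phytohemagglutinin-stimulated PBMs (10^6/ml) infected with 50 TCID50s of each primary isolate, cultured with or without drug in 10-fold serial dilutions. On day 7, supernatant p24 Gag was measured by automated chemiluminescent enzyme immunoassay. […] Triplicate.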

[5] = test system: Human immunodeficiency virus 1; test: Antiviral activity against HIV1 MM harboring L10I/K43T/M46L/I54V/L63P/A71V/V82A/L90M/Q92K in protease encoding region infected in human PHA-PBC assessed as inhibition of p24 Gag protein production by ELISA; type: functional, organism-based; conditions: Human immunodeficiency virus 1, MM; outline: as §2
[6] = test system: Human immunodeficiency virus 1; test: Ratio of EC50 for HIV1 A harboring L10I/I15V/E35D/N37E/K45R/I54V/L63P/A71V/V82T/L90M/I93L/C95F in protease encoding region to EC50 for HIV1 ERS104pre; type: functional
[7] = test system: Human immunodeficiency virus 1; test: Antiviral activity against HIV1 JSL harboring L10I/L24I/L33F/E35D/M36I/N37S/M46L/I54V/R57K/I62V/L63P/A71V/G73S/82A in protease encoding region infected in human PHA-PBC assessed as inhibition of p24 Gag protein production by ELISA; type: functional, organism-based; conditions: Human immunodeficiency virus 1, JSL; outline: as §2
[8] = test system: Human immunodeficiency virus 1; test: Ratio of EC50 for HIV1 MM harboring L10I/K43T/M46L/I54V/L63P/A71V/V82A/L90M/Q92K in protease encoding region infected to EC50 for HIV1 ERS104pre; type: functional
[9] = test system: Human immunodeficiency virus 1; test: Ratio of EC50 for HIV1 JSL harboring L10I/L24I/L33F/E35D/M36I/N37S/M46L/I54V/R57K/I62V/L63P/A71V/G73S/82A in protease encoding region to EC50 for HIV1 ERS104pre; type: functional
[10] = test system: Human immunodeficiency virus 1; test: Antiviral activity against HIV1 ERS104pre infected in human PHA-PBC assessed as inhibition of p24 Gag protein production by ELISA; type: functional, organism-based; conditions: Human immunodeficiency virus 1, ERS104pre; outline: as §1
[11] = test system: Human immunodeficiency virus 1; test: Ratio of EC50 for HIV1 G harboring L10I/V11I/T12E/I15V/L19I/R41K/M46L/L63P/A71T/V82A/L90M in protease encoding region to EC50 for HIV1 ERS104pre; type: functional
[12] = test system: Human immunodeficiency virus 1; test: Antiviral activity against HIV1 TM harboring L10I/K14R/R41K/M46L/I54V/L63P/A71V/V82A/L90M/I93L in protease encoding region infected in human PHA-PBC assessed as inhibition of p24 Gag protein production by ELISA; type: functional, organism-based; conditions: Human immunodeficiency virus 1, TM; outline: as §2
[13] = test system: Human immunodeficiency virus 1; test: Antiviral activity against HIV1 B harboring L10I/I15V/E35D/N37E/K45R/I54V/L63P/A71V/V82T/L90M/I93L/C95F in protease encoding region infected in human PHA-PBC assessed as inhibition of p24 Gag protein production by ELISA; type: functional, organism-based; conditions: Human immunodeficiency virus 1, B; outline: as §2
[14] = test system: Human immunodeficiency virus 1; test: Ratio of EC50 for HIV1 TM harboring L10I/K14R/R41K/M46L/I54V/L63P/A71V/V82A/L90M/I93L in protease encoding region to EC50 for HIV1 ERS104pre; type: functional
Outline: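 PHA-stimulated PBMs (10^6/ml) infected with 50 TCID50s of primary HIV-1 isolate and cultured with 10-fold serial drug dilutions. Day 7 supernatant p24 Gag measured by chemiluminescent enzyme immunoassay. […] Triplicate. Ratio is resistant isolate EC50 over reference isolate EC50.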

[15] = test system: Human immunodeficiency virus 1; test: Antiviral activity against HIV1 NL4-3 harboring L23I/K43I/M46I/I50L/G51A/A71V amino acid substitution in protease encoding region infected in human MT4 cells assessed as inhibition of p24 Gag protein production selected at 1 uM of atazanavir by ELISA; type: functional, organism-based; conditions: Human immunodeficiency virus 1, NL4-3, MT4
Outline: (§3)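 HIV-1NL4-3 (500 TCID50s) was passaged in MT-4 cells, starting at 0.01–0.03 µM PI and raising the drug generally two- to threefold as virus propagated. Cell-free passage used day-7 supernatants. Variants were then tested in MT-4 cells (10^5/ml) with 100 TCID50s, with or without drug, at 37°C. Day-7 p24 Gag was read by chemiluminescent immunoassay; EC50 vs drug-free control; triplicate.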

[16] = test system: Human immunodeficiency virus 1; test: Antiviral activity against HIV1 NL4-3 harboring L10I/G48V/I54V/L90M amino acid substitution in protease encoding region infected in human MT4 cells assessed as inhibition of p24 Gag protein production selected at 5 uM of saquinavir by ELISA; type: functional, organism-based; conditions: Human immunodeficiency virus 1, NL4-3, MT4; outline: as §3
[17] = test system: Human immunodeficiency virus 1; test: Antiviral activity against HIV1 NL4-3 infected in human MT4 cells assessed as inhibition of p24 gag protein production by ELISA; type: functional, organism-based; conditions: Human immunodeficiency virus 1, NL4-3, MT4
Outline: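 MT-4 cells (10^5/ml) were infected with 100 TCID50s of HIV-1 and cultured at 37°C with or without various drug concentrations. On day 7, supernatant p24 Gag was measured by automated chemiluminescent enzyme immunoassay. […] Assays were run in triplicate.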

[18] = test system: Human immunodeficiency virus 1; test: Antiviral activity against HIV1 G harboring L10I/V11I/T12E/I15V/L19I/R41K/M46L/L63P/A71T/V82A/L90M in protease encoding region infected in human PHA-PBC assessed as inhibition of p24 Gag protein production by ELISA; type: functional, organism-based; conditions: Human immunodeficiency virus 1, G; outline: as §2
[19] = test system: Human immunodeficiency virus 1; test: Antiviral activity against HIV1 NL4-3 harboring L10F/L24I/M46I/L63P/A71V/G73S/V82T amino acid substitution in protease encoding region infected in human MT4 cells assessed as inhibition of p24 Gag protein production selected at 5 uM of indinavir by ELISA; type: functional, organism-based; conditions: Human immunodeficiency virus 1, NL4-3, MT4; outline: as §3
[20] = test system: Human immunodeficiency virus 1; test: Antiviral activity against HIV1 NL4-3 harboring L10F/D30N/K45I/A71V/T74S amino acid substitution in protease encoding region infected in human MT4 cells assessed as inhibition of p24 Gag protein production selected at 5 uM of nelfinavir by ELISA; type: functional, organism-based; conditions: Human immunodeficiency virus 1, NL4-3, MT4; outline: as §3
[21] = test system: Human immunodeficiency virus 1; test: Antiviral activity against HIV1 NL4-3 harboring M46I/V82F/I84V amino acid substitution in protease encoding region infected in human MT4 cells assessed as inhibition of p24 Gag protein production selected at 5 uM of ritonavir by ELISA; type: functional, organism-based; conditions: Human immunodeficiency virus 1, NL4-3, MT4; outline: as §3
[22] = test system: Human immunodeficiency virus 1; test: Antiviral activity against HIV1 C harboring L10I/I15V/K20R/L24I/M36I/M46L/I54V/I62V/L63P/K70Q/V82A/L89M in protease encoding region infected in human PHA-PBC assessed as inhibition of p24 Gag protein production by ELISA; type: functional, organism-based; conditions: Human immunodeficiency virus 1, C; outline: as §2
[23] = test system: Human immunodeficiency virus; test: Antiviral activity against HIV1 LAI infected in human MT2 cells after 7 days by MTT assay; type: functional, organism-based; conditions: Human immunodeficiency virus 1, LAI, MT2, 168 h
[24] = test system: Human immunodeficiency virus 1; test: Antiviral activity against HIV1 NL4-3 harboring L10F/V32I/M46I/I54M//A71V/I84V amino acid substitution in protease encoding region infected in human MT4 cells assessed as inhibition of p24 Gag protein production selected at 5 uM of amprenavir by ELISA; type: functional, organism-based; conditions: Human immunodeficiency virus 1, NL4-3, MT4
Outline: (§4)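 Cell-free passage used day-7 supernatants. Variants were then tested in MT-4 cells (10^5/ml) with 100 TCID50s, with or without drug, at 37°C. Day-7 p24 Gag was read by chemiluminescent immunoassay; EC50 vs drug-free control; triplicate.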

[25] = test system: Human immunodeficiency virus 1; test: Antiviral activity against HIV1 NL4-3 harboring L10F/L33F/M46I/I47V/Q58E/V82I/I84V/I85V amino acid substitution in protease encoding region infected in human MT4 cells assessed as inhibition of p24 Gag protein production selected at 5 uM of GRL-02031 by ELISA; type: functional, organism-based; conditions: Human immunodeficiency virus 1, NL4-3, MT4; outline: as §4
[26] = test system: Human immunodeficiency virus 1; test: Antiviral activity against HIV1 NL4-3 harboring L10F/M46I/I54V/V82A amino acid substitution in protease encoding region infected in human MT4 cells assessed as inhibition of p24 Gag protein production selected at 1 uM of Lopinavir by ELISA; type: functional, organism-based; conditions: Human immunodeficiency virus 1, NL4-3, MT4; outline: as §4

In the case of `CC(C)CN(C[C@@H](O)[C@H](Cc1ccccc1)NC(=O)O[C@H]1CO[C@H]2OCC[C@H]21)S(=O)(=O)c1ccc(N)cc1`, the EC50 [1] is reported as 3 nM, the “Ratio EC50” value [2] is reported as 7 and the “Ratio EC50” value [3] is reported as 2. The EC50 [4] was 3 nM, the EC50 [5] was 17 nM and the “Ratio EC50” value [6] was 1. The EC50 [7] was 26 nM, the “Ratio EC50” value [8] was 5 and the “Ratio EC50” value [9] was 7. The EC50 [10] was 3.5 nM, the “Ratio EC50” value [11] was 2 and the EC50 [12] was 4 nM. The EC50 [13] was 26 nM and the “Ratio EC50” value [14] was 1.

`CC(C)c1nc(CN(C)C(=O)N[C@H](C(=O)N[C@@H](Cc2ccccc2)C[C@H](O)[C@H](Cc2ccccc2)NC(=O)OCc2cncs2)C(C)C)cs1` [RITONAVIR] showed an EC50 [1] of over 1000 nM, an EC50 [15] of 140 nM and an EC50 [4] of 36 nM. For the same molecule, the EC50 [5] was over 1000 nM, the EC50 [7] was over 1000 nM and the EC50 [16] was over 1000 nM. It also gave an EC50 [17] of 21 nM, an EC50 [18] of over 1000 nM and an EC50 [19] of over 1000 nM. The EC50 [20] was 80 nM, the EC50 [10] was 36 nM and the EC50 [12] was over 1000 nM. It also gave an EC50 [21] of over 1000 nM, an EC50 [22] of over 1000 nM and an EC50 [13] of over 1000 nM. It also gave an EC50 [23] of 38 nM, an EC50 [24] of over 1000 nM and an EC50 [25] of 260 nM. It also gave an EC50 [26] of over 1000 nM.
